These results are taken from PMC4303306 (Biochemistry, 2014).

The target in this assay is T1, wild-type mouse Shp2 catalytic domain (Mus musculus, UniProt P35235).
T1 sequence (P35235 224-539): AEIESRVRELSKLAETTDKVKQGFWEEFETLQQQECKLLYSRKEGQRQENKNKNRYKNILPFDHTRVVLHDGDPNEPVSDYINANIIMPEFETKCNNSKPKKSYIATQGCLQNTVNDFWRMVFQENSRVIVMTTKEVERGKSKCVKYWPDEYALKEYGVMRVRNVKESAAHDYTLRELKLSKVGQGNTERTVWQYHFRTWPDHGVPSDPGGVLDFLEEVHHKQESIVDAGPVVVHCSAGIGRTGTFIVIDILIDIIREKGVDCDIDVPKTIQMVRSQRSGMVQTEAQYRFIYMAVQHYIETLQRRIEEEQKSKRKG
The assay can be described thus: PTP inhibition assay with pNPP, wild-type Shp2 catalytic domain. The assay is classed as biochemical. The conditions noted are these: 120 min incubation. An outline of the steps:
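Catalytic-domain PTP (50 nM) was preincubated with test compound or vehicle for 120 min at 37 °C in PTP buffer (50 mM 3,3-dimethyl glutarate pH 7.0, 1 mM EDTA, 50 mM NaCl). It was then assayed at 37 °C with pNPP at the enzyme's previously determined KM, quenched with 5 M NaOH and read at 405 nm. Activity was normalized to controls, and IC50 came from a four-parameter logistic fit. For Shp2, β-mercaptoethanol (250 μM–1 mM) was also tested at 500 nM compound.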

For the substance fluorescein, the “Shp2 inhibition (structure–activity comparison, Figure 2A)” value was “lack of Shp2 inhibition”.
